{"source": "ChEMBL document CHEMBL5715959", "about": "“Inhibition of histone methyltransferase EZH2 in Schistosoma mansoni in vitro by GSK343 reduces egg laying and decreases the expression of genes implicated in DNA replication and noncoding RNA metabolism” (2018)", "key": {"Schistosoma mansoni [1]": {"test_system": "Schistosoma mansoni", "assay": "Antischistosomal activity against Schistosoma mansoni assessed as schistosomula living cells at 10 to 50 uM incubated for 24 to 72 hrs by fluorescein diacetate staining based fluorescence microscope analysis", "format": "functional, organism-based", "settings": "dose 10-50 µM, time 24-72 hrs", "summary_of_the_method": "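Schistosomula were cultured in supplemented M169 with 10–50 μM GSK343 or 0.1% DMSO for 24, 48 and 72 h. A fresh well set was used per time point, with 2 μg/mL propidium iodide (dead) plus 0.5 μg/mL fluorescein diacetate (live) added. Parasites were read immediately by light and fluorescence microscopy; percent viable was computed against total parasites. About 3600 schistosomula per condition over four biological replicates; 70% ethanol served as positive control.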"}, "Schistosoma mansoni [2]": {"test_system": "Schistosoma mansoni", "assay": "Antischistosomal activity against Schistosoma mansoni assessed as down-regulated MEG-4 mRNA level in schistosomula at 20 uM incubated for 48 hrs by RT-qPCR analysis", "format": "functional, organism-based", "summary_of_the_method": "(§1)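 Schistosomula (supplemented M169) or adult worms (supplemented RPMI) were treated 48 h with 20 μM GSK343 or 0.1% DMSO at 37°C, 5% CO2. qPCR normalizer genes were chosen from RNA-seq data as those with TPM >1 and a treated/control ratio of 0.9–1.1 that were not differentially expressed. Relative expression was calculated by comparative Ct; significance by t-test.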"}, "Schistosoma mansoni [3]": {"test_system": "Schistosoma mansoni", "assay": "Cytotoxicity against adult Schistosoma mansoni assessed as reduction in ATP quantification at 50 uM incubated for 48 hrs by CellTiter-Glo Luminescent assay relative to control", "format": "functional", "design": "scale not given: the % may be the effect or the level left", "summary_of_the_method": "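Worm pairs in supplemented RPMI (10% FBS, 37°C, 5% CO2) exposed 48 h to compound or 0.1% DMSO. ATP measured by luminescence in freshly lysed worms and expressed as % of vehicle signal; three replicate experiments, 10 pairs each, mean ± SD.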"}, "Schistosoma mansoni [4]": {"test_system": "Schistosoma mansoni", "assay": "Antischistosomal activity against adult female Schistosoma mansoni assessed as rupture of blisters in dorsal region at 20 uM incubated for 24 to 48 hrs by scanning electron microscopy analysis", "format": "functional, organism-based", "settings": "time 24-48 hrs", "summary_of_the_method": "(§2)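 Adult couples were taken by perfusion into supplemented RPMI, one couple per well, and adapted 2 h at 37°C, 5% CO2. They were exposed to 20 μM GSK343 or 0.1% DMSO for 24 and 48 h. Fixation used modified Karnovsky with osmium post-fix, followed by ethanol dehydration, critical-point drying, gold sputtering and scanning electron microscopy of tegument surfaces.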"}, "Schistosoma mansoni [5]": {"test_system": "Schistosoma mansoni", "assay": "Antischistosomal activity against adult female Schistosoma mansoni assessed as damaged tegument in anterior region at 20 uM incubated for 48 hrs by scanning electron microscopy analysis", "format": "functional, organism-based", "summary_of_the_method": "as §2"}, "Schistosoma mansoni [6]": {"test_system": "Schistosoma mansoni", "assay": "Antischistosomal activity against adult Schistosoma mansoni assessed as altered motility at 50 uM incubated for 12 hrs by inverted microscope analysis", "format": "functional, organism-based", "summary_of_the_method": "(§3)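 Paired adult worms were cultured in RPMI/10% FBS with antibiotics at 37°C, 5% CO2, with GSK343 or 0.1% DMSO. They were viewed by inverted microscope at 3, 6, 12, 24 and 48 h. Motility was scored on a 0–3 scale (3 full movement, 1.5 partial or immobile but alive, 0 dead); death meant no movement over more than 2 min. Pairing was recorded. Three experiments, each with 10 pairs; mean ± SD.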"}, "Schistosoma mansoni [7]": {"test_system": "Schistosoma mansoni", "assay": "Induction of apoptosis in Schistosoma mansoni assessed as DNA fragmentation at 20 uM incubated for 72 hrs by TUNEL staining based inverted microscope analysis", "format": "functional, organism-based", "summary_of_the_method": "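Schistosomula, 2,000 per well in supplemented M169 after 16 h pre-culture, exposed 72 h to compound or DMSO, then fixed 60 min, permeabilized and TUNEL-labelled for DNA strand breaks. Mounted with DAPI counterstain and imaged by ApoTome fluorescence microscopy at 40× objective.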"}, "Schistosoma mansoni [8]": {"test_system": "Schistosoma mansoni", "assay": "Antischistosomal activity against adult Schistosoma mansoni assessed as increased H3K9ac level at 20 uM incubated for 48 hrs by Western blotting analysis", "format": "functional, organism-based", "summary_of_the_method": "(§4)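 Fifty adult worm pairs were treated 48 h with 20 μM GSK343 or vehicle in supplemented RPMI/10% FBS, then lysed in Triton buffer. Nuclear pellets were acid-extracted overnight in 0.25 M HCl at 4°C and histones were TCA-concentrated. 10 μg went on 15% SDS-PAGE and nitrocellulose, probed with anti-H3K27me3, K9ac, K27ac or K4me3, then IRDye secondaries; infrared densitometry was normalized to anti-H3. Three biological replicates; t-test.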"}, "Schistosoma mansoni [9]": {"test_system": "Schistosoma mansoni", "assay": "Antischistosomal activity against adult female Schistosoma mansoni assessed as reduction in area dimension of egg at 20 uM incubated for 24 to 48 hrs by scanning electron microscopy analysis relative to control", "format": "functional", "design": "scale not given: the % may be the effect or the level left", "settings": "time 24-48 hrs", "summary_of_the_method": "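Eggs released by couples kept 24 or 48 h with 20 μM GSK343 or 0.1% DMSO in supplemented RPMI were fixed in modified Karnovsky with osmium post-fix. They were dehydrated, critical-point dried, gold-coated and imaged by SEM; total egg area dimension was measured.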"}, "Schistosoma mansoni [10]": {"test_system": "Schistosoma mansoni", "assay": "Antischistosomal activity against adult Schistosoma mansoni assessed as dead worms incubated for 24 hrs by inverted microscope analysis", "format": "functional, organism-based", "summary_of_the_method": "as §3"}, "Schistosoma mansoni [11]": {"test_system": "Schistosoma mansoni", "assay": "Antischistosomal activity against Schistosoma mansoni assessed as deterioration of tegument with blisters at 20 uM incubated for 24 hrs by scanning electron microscopy analysis", "format": "functional, organism-based", "summary_of_the_method": "(§5)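 Newly transformed schistosomula were held 16 h in M169 with 2% FBS, serotonin, hypoxanthine, hydrocortisone, triiodothyronine and antibiotics at 37°C, 5% CO2, at 2,000 per well. They were then exposed to 20 μM GSK343 or 0.1% DMSO for 24 and 48 h. Fixation was modified Karnovsky (pH 7.4) with 1% osmium post-fix, then ethanol dehydration, critical-point drying, gold coating and SEM. Lengths came from three experiments, each with 20 schistosomula.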"}, "Schistosoma mansoni [12]": {"test_system": "Schistosoma mansoni", "assay": "Antischistosomal activity against adult Schistosoma mansoni assessed as decreased H3K27me3 level at 20 uM incubated for 48 hrs by Western blotting analysis", "format": "functional, organism-based", "summary_of_the_method": "as §4"}, "Schistosoma mansoni [13]": {"test_system": "Schistosoma mansoni", "assay": "Antischistosomal activity against adult Schistosoma mansoni assessed as dead worms at 50 uM incubated for 48 hrs by inverted microscope analysis", "format": "functional, organism-based", "summary_of_the_method": "as §3"}, "Schistosoma mansoni [14]": {"test_system": "Schistosoma mansoni", "assay": "Antischistosomal activity against female Schistosoma mansoni assessed as down-regulated nanos mRNA level at 20 uM incubated for 48 hrs by RT-qPCR analysis", "format": "functional, organism-based", "summary_of_the_method": "as §1"}, "Schistosoma mansoni [15]": {"test_system": "Schistosoma mansoni", "assay": "Antischistosomal activity against juvenile Schistosoma mansoni assessed as damaged anterior region at 20 to 50 uM incubated for 48 hrs by scanning electron microscopy analysis", "format": "functional, organism-based", "settings": "in the assay text read “at 50 uM” for “at 20 to 50 uM”", "summary_of_the_method": "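Juvenile worms recovered by perfusion, five per well in supplemented RPMI (10% FBS, antibiotics, 37°C, 5% CO2), 2 h adaptation, then exposed 48 h to compound or 0.1% DMSO. Fixed in modified Karnovsky reagent (pH 7.4), washed in cacodylate buffer, post-fixed 1 h in 1% osmium tetroxide, ethanol-dehydrated, critical-point dried, gold-sputtered and imaged by scanning electron microscopy.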"}, "Schistosoma mansoni [16]": {"test_system": "Schistosoma mansoni", "assay": "Antischistosomal activity against Schistosoma mansoni assessed as length of schistosomula at 20 uM incubated for 24 to 48 hrs by scanning electron microscopy analysis (reference value: […])", "format": "functional", "settings": "time 24-48 hrs", "summary_of_the_method": "as §5"}, "Schistosoma mansoni [17]": {"test_system": "Schistosoma mansoni", "assay": "Antischistosomal activity against adult female Schistosoma mansoni assessed as presence of blisters in dorsal region at 20 uM incubated for 24 to 48 hrs by scanning electron microscopy analysis", "format": "functional, organism-based", "settings": "time 24-48 hrs", "summary_of_the_method": "as §2"}, "Schistosoma mansoni [18]": {"test_system": "Schistosoma mansoni", "assay": "Antischistosomal activity against Schistosoma mansoni assessed as down-regulated FGFR substrate 3 mRNA level in schistosomula at 20 uM incubated for 48 hrs by RT-qPCR analysis", "format": "functional, organism-based", "summary_of_the_method": "as §1"}, "Schistosoma mansoni [19]": {"test_system": "Schistosoma mansoni", "assay": "Antischistosomal activity against adult male Schistosoma mansoni assessed as morphological alterations in anterior and posterior regions at 20 uM incubated for 48 hrs by scanning electron microscopy analysis", "format": "functional, organism-based", "summary_of_the_method": "as §2"}}, "note": "Activity calls are given as the source filed them. No cut-off for these calls is given here.", "data": [{"compound": "CCCc1cc(C)[nH]c(=O)c1CNC(=O)c1cc(-c2ccnc(N3CCN(C)CC3)c2)cc2c1cnn2C(C)C", "values": [{"measurement": "Activity", "setting": "Schistosoma mansoni [1]", "value": "Active"}, {"measurement": "Activity", "setting": "Schistosoma mansoni [2]", "value": "Active"}, {"measurement": "Activity", "setting": "Schistosoma mansoni [3]", "value": "<20", "unit": "%"}, {"measurement": "Activity", "setting": "Schistosoma mansoni [4]", "value": "Active"}, {"measurement": "Activity", "setting": "Schistosoma mansoni [5]", "value": "Active"}, {"measurement": "Activity", "setting": "Schistosoma mansoni [6]", "value": "Active"}, {"measurement": "Activity", "setting": "Schistosoma mansoni [7]", "value": "Active"}, {"measurement": "Activity", "setting": "Schistosoma mansoni [8]", "value": "Active"}, {"measurement": "Activity", "setting": "Schistosoma mansoni [9]", "value": 30, "unit": "%"}, {"measurement": "Activity", "setting": "Schistosoma mansoni [10]", "value": "Active"}, {"measurement": "Activity", "setting": "Schistosoma mansoni [11]", "value": "Active"}, {"measurement": "Activity", "setting": "Schistosoma mansoni [12]", "value": "Active"}, {"measurement": "Activity", "setting": "Schistosoma mansoni [13]", "value": "Active"}, {"measurement": "Activity", "setting": "Schistosoma mansoni [14]", "value": "Active"}, {"measurement": "Activity", "setting": "Schistosoma mansoni [15]", "value": "Active"}, {"measurement": "Activity", "setting": "Schistosoma mansoni [16]", "value": 74, "unit": "µm"}, {"measurement": "Activity", "setting": "Schistosoma mansoni [17]", "value": "Active"}, {"measurement": "Activity", "setting": "Schistosoma mansoni [18]", "value": "Active"}, {"measurement": "Activity", "setting": "Schistosoma mansoni [19]", "value": "inactive"}]}]}
